This is an account of results in ChEMBL document CHEMBL1125869, “Calcium-independent phosphodiesterase inhibitors as putative antidepressants: [3-(bicycloalkyloxy)-4-methoxyphenyl]-2-imidazolidinones” (J Med Chem, 1991).

Assay [1] deals with Mus musculus. Nature of the assay: Reversal of reserpine-induced hypothermia in mice by intraperitoneal dose. In kind it is functional. The conditions noted are these: ip, read-out: MED. In outline: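 Individually housed mice at 20 °C received reserpine 2 mg/kg sc 18 h before test. Rectal temperature was measured before and 1 h after dosing with test drug in 5% DMSO/5% Emulphor 620/90% saline. At least four half-log-spaced doses were given, with nine mice per dose. MED was the dose giving a statistically significant temperature increase.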

For assay [2], the species on record is Mus musculus. The experiment in a line: Minimum effective peroral dose (MED) in mouse forced-swim test. In kind it is functional. The conditions noted are these: po, read-out: MED. In outline:
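Mice dosed orally, with compound in vehicle at 1 mL/100 g. One hour later they were placed in water at 25 °C. After 2 min habituation, immobility was rated ten times at 30-s intervals and expressed as percent of control. At least four half-log-spaced doses were given, with nine mice per dose. MED was the lowest dose giving a statistically significant decrease in immobility.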

In assay [3] the target is T1, Phosphodiesterase 4 (Rattus norvegicus, UniProt P14270+P14646+P14644+P54748). The experiment in a line: Inhibition of [3H]- rolipram binding to rat cerebral cortex membranes. In kind it is cell membranes, Membrane. The procedure, abridged:
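Cerebral cortex membranes homogenized in ice-cold 50 mM Tris-HCl pH 8.0 with 1.2 mM MgCl2, spun at 30000g for 20 min at 4 °C, washed once and resuspended at 0.5 mg protein/mL. (±)-[3H]rolipram at 2 nM final, 30 min at 25 °C, triplicates per concentration. Nonspecific binding defined with Ro 20-1724 (10 μM). Filtration, then scintillation counting. IC50 taken from semilog plots over several log concentrations.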

Assay [4] addresses T1, Phosphodiesterase 4. Nature of the assay: Inhibition of calcium-independent Phosphodiesterase 4. In kind it is protein assay. In outline: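 Enzyme taken from the 105000g supernatant of female Sprague-Dawley rat cerebral cortex and separated from the calcium-dependent form on Sephadex G-200. Substrate was 1.0 μM [3H]cAMP in Tris-HCl pH 7.5/MgCl2, run in triplicate for 8 min at 37 °C and stopped by heat. [3H]5'-AMP was separated on boronate affinity gel and counted. IC50 came from semilog plots over three log concentrations in triplicate.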

As for `COc1ccc(C2CNC(=O)N2C)cc1O[C@H]1CC2CC1C1CCCC21` (stereo not given in full), the results for the minimal effective dose in assay [1] and in assay [2] were 320 µg/kg and 32 mg/kg, respectively.
Regarding `COc1ccc(C2CNC(=O)N2C)cc1OC1CC2C=CC1C2` (stereo not given), the minimal effective dose in assay [1] stood at 100 µg/kg; in assay [2] it was 0.1 mg/kg. For the same compound, the IC50 in assay [3] was found to be 3.1 nM; in assay [4] it was 130 nM.
With `COc1ccc(C2CNC(=O)N2C)cc1OC1CC2CCC(C2)C1` (stereo not given), the minimal effective dose in assay [1] is above 3200 µg/kg; in assay [2] it was above 32 mg/kg. The IC50 is above 100 nM in assay [3] and 2400 nM in assay [4].
For `COc1ccc(C2CNC(=O)N2C)cc1O[C@@H]1CC2CC1c1ccccc12` (stereo not given in full), the minimal effective dose in assay [1] is 1000 µg/kg; in assay [2], above 32 mg/kg. For the same compound, the values for the concentration for half-maximal inhibition (IC50) in assay [3] and in assay [4] were 21 nM and 290 nM, respectively.
On to `COc1ccc(C2CNC(=O)N2C)cc1O[C@H]1CC2CCC1C2` (stereo not given in full), for which the minimal effective dose is 1000 µg/kg in assay [1] and above 32 mg/kg in assay [2].
For `COc1ccc(C2CNC(=O)C2)cc1OC1CCCC1` (stereo not given) [ROLIPRAM] the same measures were 0.1 µg/kg and 1.8 mg/kg.
Regarding `COc1ccc(C2CNC(=O)N2C)cc1O[C@@H]1CC2CCC1C2` (stereo not given in full), the minimal effective dose in assay [1] stood at 0.03 µg/kg; in assay [2], 1 mg/kg. Besides, the IC50 in assay [3] came out at 2.6 nM; in assay [4], 220 nM.
For `COc1ccc(C2CNC(=O)N2C)cc1O[C@@H]1CC2CC1C1CCCC21` (stereo not given in full), the minimal effective dose came to 320 µg/kg in assay [1] and 10 mg/kg in assay [2]. The IC50 was determined as 10 nM in assay [3] and 490 nM in assay [4].
`COc1ccc(C2CNC(=O)N2C)cc1OC1CC2C3CCC(C3)C2C1` (stereo not given): the minimal effective dose in assay [1] is 3200 µg/kg; in assay [2], above 32 mg/kg. Also, the 50% inhibitory concentration (IC50) in assay [3] was above 100 nM; in assay [4] it was 1400 nM.
For the compound `COc1ccc(C2CNC(=O)N2C)cc1OC1CC2CCC1CC2` (stereo not given), in assay [1], the minimal effective dose was above 3200 µg/kg. Also, the IC50 came out at 81 nM in assay [3] and 2500 nM in assay [4].
Regarding `COc1ccc(C2CNC(=O)N2C)cc1OC1C2CC3CC(C2)CC1C3` (stereo not given), the minimal effective dose was 3200 µg/kg in assay [1] and above 32 mg/kg in assay [2]. The values for the IC50 in assay [3] and in assay [4] were above 100 nM and 11000 nM, respectively.
`COc1ccc(C2CNC(=O)N2C)cc1OC1CC2C3CCC(C3)C12` (stereo not given): the minimal effective dose in assay [2] is above 32 mg/kg. Moreover, the IC50 in assay [3] was determined as 100 nM; in assay [4] it was 3100 nM.

One may read the IC50 as the concentration that inhibits the measured activity by half.
